Data set [1] concerns the target Indoleamine 2,3-dioxygenase 1 (Homo sapiens) (UniProt P14902). The data set can be described thus: Inhibition of human IDO1 assessed as reduction in kynurenine production at 100 uM using tryptophan as substrate by enzymatic assay.
A short description of data set [2]: Cysteamine reactivity assessed as aromatic signals at 1 mM measured after 30 mins by 1H NMR spectroscopy. In kind it is physicochemical. As to conditions: 0.5 h, 1000 µM.
Data set [3] has as its target Indoleamine 2,3-dioxygenase 1 (Homo sapiens) (UniProt P14902). The data set is described as follows: Inhibition of human IDO1 assessed as reduction in kynurenine production at 100 uM using tryptophan as substrate by cellular assay.
Data set [4] in a line: Cysteamine reactivity assessed as aromatic signals at 1 mM measured after 30 mins by LC-MS/MS analysis. Format: physicochemical. As to conditions: 0.5 h, 1000 µM.
The nature of data set [5]: Metabolic stability in liver microsomes (unknown origin) assessed as half life at 10 uM by UPLC analysis. In kind it is ADME, Microsome. For orientation: Microsomes from liver hold many membrane-bound enzymes, among them those of drug oxidation.
A short description of data set [6]: Cytotoxicity against mouse P815B cells incubated for 2 to 4 hrs by MTS assay. Format: cell-based, P815. The following applies: time 2-4 hrs, read-out: LD50 (the source's name). The gist of the method:
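1 × 10⁵ cells per well in DMEM; MTS with PMS, diluted in PBS, added to the wells; incubated 2–4 h at 37 °C; absorbance read at 490 nm.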
(Formazan colour is commonly taken as a measure of viable cells.)

Data set [7] has as its target Tryptophan 2,3-dioxygenase (Homo sapiens, UniProt P48775). The data set can be described thus: Inhibition of human TDO2 expressed in HEK293E cells assessed as reduction in N-formylkynurenine formation using tryptophan as substrate measured after 24 hrs by HPLCC based UV spectrometry. In kind it is cell-based, HEK2936E.
A short description of data set [8]: Toxicity in mouse P815 cells assessed as cell cycle distribution at > 100 uM measured after 6 to 12 hrs by propidium iodide DNA staining based flow cytometry. The following applies: time 6-12 hrs.

The text below walks through data of ChEMBL document CHEMBL4808224, “Rational Design of Original Fused-Cycle Selective Inhibitors of Tryptophan 2,3-Dioxygenase” (J Med Chem, 2021).

Each structure is given as a SMILES string. The source made the active and inactive calls.

Indoleamine 2,3-dioxygenase 1 (Homo sapiens), sequence (P14902 whole entry, looked up): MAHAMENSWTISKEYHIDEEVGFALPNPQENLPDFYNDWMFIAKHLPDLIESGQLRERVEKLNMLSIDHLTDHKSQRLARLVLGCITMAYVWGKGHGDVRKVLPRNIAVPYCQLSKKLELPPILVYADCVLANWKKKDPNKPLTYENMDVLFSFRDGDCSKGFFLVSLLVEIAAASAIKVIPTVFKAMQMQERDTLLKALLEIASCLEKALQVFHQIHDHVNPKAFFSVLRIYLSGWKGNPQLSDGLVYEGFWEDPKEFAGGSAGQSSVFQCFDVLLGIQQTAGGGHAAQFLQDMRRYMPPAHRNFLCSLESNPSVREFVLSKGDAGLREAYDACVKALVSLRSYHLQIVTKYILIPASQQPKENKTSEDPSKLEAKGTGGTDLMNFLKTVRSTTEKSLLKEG
Tryptophan 2,3-dioxygenase, sequence (P48775 whole entry): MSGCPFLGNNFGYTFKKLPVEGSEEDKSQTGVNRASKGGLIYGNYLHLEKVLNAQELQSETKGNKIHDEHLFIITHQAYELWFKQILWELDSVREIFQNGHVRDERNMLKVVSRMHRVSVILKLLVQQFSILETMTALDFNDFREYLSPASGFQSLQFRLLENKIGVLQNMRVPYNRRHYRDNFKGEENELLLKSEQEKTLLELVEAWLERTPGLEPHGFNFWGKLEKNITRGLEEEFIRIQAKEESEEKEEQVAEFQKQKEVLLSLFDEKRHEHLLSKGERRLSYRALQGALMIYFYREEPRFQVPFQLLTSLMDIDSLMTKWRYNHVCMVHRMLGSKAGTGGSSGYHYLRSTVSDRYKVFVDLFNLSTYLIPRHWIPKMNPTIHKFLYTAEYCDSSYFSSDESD

As to `Fc1ccc2c(/C=C/c3nnn[nH]3)c[nH]c2c1`, the inhibition result in data set [1] and in data set [3] was “inactive” in each case. Besides, the Drug metabolism result in data set [2] and in data set [4] was “Metabolite_Detected” throughout. For the same compound, in data set [5], the half-life at 10 µM is greater than 1440 min. Also, the CC50 in data set [6] is greater than 100 µM.

`c1ccc2c(-c3ccc4cnccc4c3)c[nH]c2c1`: the CC50 in data set [6] is greater than 30 µM.

Turning to `c1ccc2c(-c3ccc4ccncc4c3)c[nH]c2c1`, the CC50 in data set [6] is greater than 20 µM.

`c1ccc2c(-c3ccc4ncncc4c3)c[nH]c2c1`: the CC50 in data set [6] is greater than 100 µM.

As for `O=C1NCC2C=CC(c3c[nH]c4ccccc34)=CC2N1` (stereo not given), the CC50 in data set [6] was greater than 30 µM.

For `Fc1ccc2c(/C=C/c3cccnc3)c[nH]c2c1`, the inhibition entry in data set [1] and in data set [3] was “inactive” in each case. Also, the CC50 in data set [6] was greater than 80 µM.

As for `O=S(=O)(c1ccc(-c2c[nH]c3cc(F)ccc23)cn1)N1CCNCC1`, the IC50 in data set [7] was found to be 3.2 µM.

Consider `c1ccc2c(-c3ccc4cncnc4c3)c[nH]c2c1`, for which the CC50 in data set [6] is greater than 100 µM.

For the compound `FC(F)(F)Cn1nnc2ccc(-c3c[nH]c4ccccc34)cc21`, the half-life at 10 µM in data set [5] is 45 min.

For the compound `c1ccc2c(-c3ccc4n[nH]nc4c3)c[nH]c2c1`, the Activity result in data set [8] is recorded as “Non-Toxic”. In addition, the Drug metabolism entry in data set [2] and in data set [4] was “Metabolite_Notdetected” throughout. The CC50 in data set [6] is greater than 100 µM.

The half-life is the time needed for the level to fall by half in the phase considered. Broadly, the IC50 is the concentration needed to halve the response being measured.
